Results of several laboratories.
Each line is one published result; the experiments were not run side by side.
Target: Tyrosine-protein kinase Fgr (FGR, Homo sapiens, UniProt P09769)

`O=C(NCc1ncc(C(F)(F)F)cc1Cl)c1ccc2c(c1)C1(CCS(=O)(=O)CC1)[C@H](C1CC1)N2S(=O)(=O)c1ccc(F)cc1` has a remaining binding of 100% (cell-free assay, competition with immobilised ligand; 1 µM).
For `COc1ncc2cc3ccccc3nc2c1C#N`, the remaining binding was 100% (cell-free assay, competition with immobilised ligand; 5 µM).
For `COc1ccnn2ncc(-c3ccnc(N(C)C)n3)c12`, the remaining binding was 76% (binding; 1 µM).
With `CCC(=N\O)/C(C)=C/c1ccc(F)cc1` the remaining binding was 67% (cell-free assay, competition with immobilised ligand; 1 µM).
For `O=C(c1ccc(Nc2nccc(-c3cc4ccccc4s3)n2)cc1)N1CCC(N2CCCC2)CC1`, the remaining binding was 93% (cell-free assay, competition with immobilised ligand; 1 µM).
`CNC(=O)[C@@H]1CC[C@@H](n2c(-c3ccc4cnccc4c3)nc3ccc(C(=O)NCc4cccc(C(N)=O)c4)cc32)C1` has a remaining binding of 100% (binding, competition with immobilised ligand; 1 µM).
With `O=C(c1ccc(Nc2ncc(Cl)c(-c3cc4ccccc4s3)n2)cc1)N1CCC(N2CCCC2)CC1` the remaining binding was 92% (cell-free assay, competition with immobilised ligand; 1 µM).
For `O=C(Nc1c[nH]nc1C(=O)NC1CCNCC1)c1cc(F)cc(F)c1`, the remaining binding was 100% (binding, competition with immobilised ligand; 1 µM).
`CC1CCCN1c1nccc(-c2cnn3ncccc23)n1` (centres unmarked) gave a remaining binding of 98% (binding; 1 µM).
For `C[C@H](c1cccc(C#N)c1)n1cc(Cl)cc(C(N)=O)c1=N`, the remaining binding was 80% (cell-free assay, competition with immobilised ligand; 1 µM).
For `Cc1cnn2ncc(-c3ccnc(N(C)C)n3)c2c1`, the remaining binding was 100% (binding; 1 µM).
`COc1cnc(Nc2cccc(S(N)(=O)=O)c2)nc1N1CCN(c2ccccc2)CC1` gave a remaining binding of 95% (binding, competition with immobilised ligand; 1 µM).
`C[C@H]1CCN(c2nccc(-c3cnn4ncccc34)n2)C1` has a remaining binding of 100% (binding; 1 µM).
The remaining binding of `COCCOc1nc(-c2ccc(Cl)nc2)nc2c1CN(C(=O)c1ncn3ccccc13)CC2` is reported as 100% (cell-free assay, competition with immobilised ligand; 0.1 µM).
For `CN(C)c1nccc(-c2cnc3ncccn23)n1`, the remaining binding was 100% (binding; 1 µM).
`Cc1nccc(COC(=O)N2C[C@@H]3[C@@H](CNC(=O)c4ccc5[nH]nnc5c4)[C@@H]3C2)n1` has a remaining binding of 100% (cell-free assay, competition with immobilised ligand; 1 µM).
`CN(C)c1nccc(-c2cnn3ncccc23)n1` gave a remaining binding of 100% (binding; 1 µM).
For `C[C@@H](c1ccc(-n2cnc3c(N)ncnc32)cc1)N1CCc2nn(C)c(Cc3ccccc3)c2C1=O`, the remaining binding was 81% (binding, competition with immobilised ligand; 0.1 µM).
`CN(C)CC#Cc1ccc(OCCCc2sc(N3CCc4cccc(C(=O)Nc5nc6ccccc6s5)c4C3)nc2C(=O)O)c(F)c1` has a remaining binding of 100% (cell-free assay, competition with immobilised ligand; 1 µM).
`Cc1cnc(Nc2ccc(C(=O)N3CCC(N4CCCC4)CC3)cc2)nc1-c1cc2ccccc2s1` has a remaining binding of 53% (cell-free assay, competition with immobilised ligand; 1 µM).
